One may read the IC50 as the concentration needed to halve the response being measured. A lower IC50 goes with greater potency.

The text below walks through data of ChEMBL document CHEMBL4616650, “Spongian Diterpenoids Derived from the Antarctic Sponge Dendrilla antarctica Are Potent Inhibitors of the Leishmania Parasite” (J Nat Prod, 2020).

A value given as a limit tells only on which side of the number the result lay.

The first data set concerns J774.A1. The data set can be described thus: Cytotoxicity against mouse J774A.1 cells incubated for 72 hrs by CellTiter 96 AQueous One solution cell proliferation assay. The data set is classed as cell-based. As to conditions: J774.A1, 72 h. In a few lines:
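J774A.1 macrophages in RPMI 1640 with 10% heat-inactivated FBS, pH 7.2. Seeded at 50 000 cells per well with six 2-fold dilutions, final 50 to 1.6 μg/mL, 72 h at 37 °C, 5% CO2. MTS reagent added for a further 4 h; absorbance read at 490 nm.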
Turning to `CC(=O)O[C@@H]1O[C@H]2OC(=O)[C@H](C)C3=C([C@@]4(C)CCCC(C)(C)C4)CC[C@@H]1[C@H]32`, the 50% inhibitory concentration (IC50) was above 133 µM.

Take `COC(=O)[C@H](C)c1c([C@@]2(C)CCCC(C)(C)C2)ccc2c1C(=O)OC2`: half-maximal inhibition (IC50) required 76.8 µM.

`CO[C@H]1OC(=O)[C@H](C)c2c([C@@]3(C)CCCC(C)(C)C3)ccc(C=O)c21` registered an IC50 of 54.6 µM.

Take `CO[C@@H]1O[C@H](OC)c2c1ccc([C@@]1(C)CCCC(C)(C)C1)c2[C@@H](C)C(=O)O`: the IC50 was above 133 µM.

In turn, `CO[C@H]1O[C@@H](OC(C)=O)c2ccc([C@@]3(C)CCCC(C)(C)C3)c([C@@H](C)C(=O)O)c21` returned an IC50 of 62.9 µM.

`CC(=O)O[C@@H]1O[C@H]2OCC3=C(C)[C@@H]([C@@]4(C)CCCC(C)(C)C4)CC[C@@H]1[C@H]32`: the IC50 is 73.4 µM.

With `C[C@H]1C(=O)O[C@@H](O)c2c(C=O)ccc([C@@]3(C)CCCC(C)(C)C3)c21`, the IC50 was above 150 µM.

For the compound `CO[C@H]1OC(=O)c2ccc([C@@]3(C)CCCC(C)(C)C3)c([C@@H](C)C(=O)O)c21`, the IC50 amounted to 42.4 µM.

For the compound `CO[C@H]1O[C@H](OC)c2c1ccc([C@@]1(C)CCCC(C)(C)C1)c2[C@@H](C)C(=O)O`, the IC50 was above 133 µM.

On to `CC(=O)O[C@@H]1O[C@H]2OC(=O)[C@H](C)C3C([C@@]4(C)CCCC(C)(C)C4)=CC=C1C32` (stereo partly specified), for which the IC50 came out at 12.3 µM.

In turn, `CO[C@@H]1O[C@@H](OC)c2c1ccc([C@@]1(C)CCCC(C)(C)C1)c2[C@@H](C)C(=O)O` [MEMBRANOLIDE C] gave a half-inhibitory concentration (IC50) above 133 µM.

Take `CO[C@H]1O[C@@H](OC)c2c1ccc([C@@]1(C)CCCC(C)(C)C1)c2[C@@H](C)C(=O)O` [MEMBRANOLIDE D]: 95 µM corresponded to half-maximal inhibition (IC50).

As for `CCCCCCCCCCCCCCCCOP(=O)([O-])OCC[N+](C)(C)C` [MILTEFOSINE], the IC50 is above 120 µM.

System in the next data set: not listed separately
The data set can be described thus: Selectivity index, ratio of cytotoxicity against mouse J774A.1 cells to antileishmanial activity against Leishmania donovani MHOM/SD/75/1246/130 amastigotes infected in mouse J774A.1 cells. As to conditions: read-out: Ratio IC50. It counts as toxicity, cell-based.
For the compound `CC(=O)O[C@@H]1O[C@H]2OC(=O)[C@H](C)C3=C([C@@]4(C)CCCC(C)(C)C4)CC[C@@H]1[C@H]32`, the selectivity ratio is above 38.

For the compound `C[C@H]1C(=O)O[C@@H](O)c2c(C=O)ccc([C@@]3(C)CCCC(C)(C)C3)c21`, the selectivity ratio was above 100.

As for `CO[C@H]1O[C@H](OC)c2c1ccc([C@@]1(C)CCCC(C)(C)C1)c2[C@@H](C)C(=O)O`, the selectivity ratio was above 95.

For `CC(=O)O[C@@H]1O[C@H]2OC(=O)[C@H](C)C3C([C@@]4(C)CCCC(C)(C)C4)=CC=C1C32` (stereo partly specified), the selectivity ratio turned out to be 4.

On to `CO[C@@H]1O[C@@H](OC)c2c1ccc([C@@]1(C)CCCC(C)(C)C1)c2[C@@H](C)C(=O)O` [MEMBRANOLIDE C], for which the selectivity ratio was above 166.

The next data set concerns Leishmania donovani. The experiment in a line: Antileishmanial activity against Leishmania donovani MHOM/SD/75/1246/130 amastigotes infected in mouse J774A.1 cells incubated for 72 hrs by DRAQ5 fluorescent probe based assay. The data set is classed as functional, organism-based. As to conditions: MHOM/SD/75/1246/130, J774.A1, 72 h. In a few lines:
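Axenic amastigotes grown at 37 °C in RPMI 1640 pH 5.5 with HEPES, MES, hemin, xanthine, Tween-80, tryptone-peptone, 20% heat-inactivated FBS. 2000 J774A.1 macrophages per well infected at 10:1 parasites:cells, 24 h, 37 °C, 5% CO2; extracellular parasites washed off. Compounds from 10 μg/mL top, 1:2 serial dilutions, 72 h. Fixed 2% paraformaldehyde, DraQ5 5 μM nuclear stain; high-content imaging counts amastigotes per 500 macrophages; IC50 derived.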
`CC(=O)O[C@@H]1O[C@H]2OC(=O)[C@H](C)C3=C([C@@]4(C)CCCC(C)(C)C4)CC[C@@H]1[C@H]32` yielded an IC50 of 3.5 µM.

In the case of `COC(=O)[C@H](C)c1c([C@@]2(C)CCCC(C)(C)C2)ccc2c1C(=O)OC2`, half-maximal inhibition (IC50) required 9.7 µM.

As to `CO[C@H]1OC(=O)[C@H](C)c2c([C@@]3(C)CCCC(C)(C)C3)ccc(C=O)c21`, the IC50 was above 29 µM.

Compound `CO[C@@H]1O[C@H](OC)c2c1ccc([C@@]1(C)CCCC(C)(C)C1)c2[C@@H](C)C(=O)O` yielded an IC50 of 6.5 µM.

In the case of `CO[C@H]1O[C@@H](OC(C)=O)c2ccc([C@@]3(C)CCCC(C)(C)C3)c([C@@H](C)C(=O)O)c21`, the IC50 was 12 µM.

As for `CC(=O)O[C@@H]1O[C@H]2OCC3=C(C)[C@@H]([C@@]4(C)CCCC(C)(C)C4)CC[C@@H]1[C@H]32`, the IC50 amounted to 11.2 µM.

As for `C[C@H]1C(=O)O[C@@H](O)c2c(C=O)ccc([C@@]3(C)CCCC(C)(C)C3)c21`, half-maximal inhibition (IC50) required 1.9 µM.

As to `CO[C@H]1OC(=O)c2ccc([C@@]3(C)CCCC(C)(C)C3)c([C@@H](C)C(=O)O)c21`, the IC50 was 26.7 µM.

In turn, `CO[C@H]1O[C@H](OC)c2c1ccc([C@@]1(C)CCCC(C)(C)C1)c2[C@@H](C)C(=O)O` displayed an IC50 of 1.4 µM.

As for `CC(=O)O[C@@H]1O[C@H]2OC(=O)[C@H](C)C3C([C@@]4(C)CCCC(C)(C)C4)=CC=C1C32` (stereo partly specified), the IC50 amounted to 3.1 µM.

Regarding `CO[C@@H]1O[C@@H](OC)c2c1ccc([C@@]1(C)CCCC(C)(C)C1)c2[C@@H](C)C(=O)O` [MEMBRANOLIDE C], the IC50 is 0.8 µM.

Regarding `CO[C@H]1O[C@@H](OC)c2c1ccc([C@@]1(C)CCCC(C)(C)C1)c2[C@@H](C)C(=O)O` [MEMBRANOLIDE D], half-maximal inhibition (IC50) was put at 6.6 µM.

Take `CCCCCCCCCCCCCCCCOP(=O)([O-])OCC[N+](C)(C)C` [MILTEFOSINE]: the IC50 stood at 2.9 µM.
